Assay results taken from ChEMBL document CHEMBL1149790, “Synthesis of some novel thiourea derivatives obtained from 5-[(4-aminophenoxy)methyl]-4-alkyl/aryl-2,4-dihydro-3H-1,2,4-triazole-3-thiones and evaluation as antiviral/anti-HIV and anti-tuberculosis agents” (Eur J Med Chem, 2008).
In brackets after ≈: the same amount, converted by molar mass.

Tests used:
[1] = Cytotoxicity against human HEL cells assessed as alteration of cell morphology; type: cell-based
In short: (§1)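 Uninfected cell cultures exposed to test compounds alongside antiviral assays; minimum cytotoxic concentration (MCC) = concentration causing a microscopically detectable alteration of cell morphology.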

[2] = Cytotoxicity against human HeLa cells; type: cell-based; in short: as §1
[3] = tested on: Human alphaherpesvirus 1; experiment: Antiviral activity against thymidine kinase deficient and acyclovir resistant HSV1 KOS in human E6SM cells assessed as reduction of virus-induced cytopathogenicity; type: functional; conditions: Human alphaherpesvirus 1, KOS
In short: (§2)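 Confluent cell monolayers (E6SM, HEL, HeLa or Vero, per line) inoculated with 100 CCID50 virus; 1 h adsorption, residual virus removed, then incubated with compound at 400, 200, 100 … µg/ml. Cytopathicity scored once complete in untreated virus controls; MIC = concentration inhibiting virus-induced cytopathicity.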

[4] = tested on: Vesicular stomatitis virus; experiment: Antiviral activity against in Vesicular stomatitis virus in human E6SM cells assessed as reduction of virus-induced cytopathogenicity; type: functional; in short: as §2
[5] = tested on: Human alphaherpesvirus 2; experiment: Antiviral activity against HSV2 G in human E6SM cells assessed as reduction of virus-induced cytopathogenicity; type: functional; conditions: Human alphaherpesvirus 2, G; in short: as §2
[6] = tested on: Human immunodeficiency virus 1; experiment: Antiviral activity against HIV1 3B in human MT4 cells assessed as protection against virus-induced cytopathogenicity by MTT assay; type: functional, organism-based; parameters: Activity: concentration or dose not given beside the values; conditions: for IC50: Human immunodeficiency virus 1, 3B, MT4
In short: (§3)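 MT-4 cells at 6 × 10⁵ cells/ml infected with HIV-1 IIIB or HIV-2 ROD at 100–300 CCID50; compounds in serial five-fold dilutions, triplicate mock- and virus-infected wells. MTT viability read at 540 and 690 nm after 5 days, median OD of three wells; EC50 = 50% protection from viral cytopathic effect.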

[7] = tested on: Vero; experiment: Cytotoxicity against african green monkey Vero cells; type: cell-based; conditions: chlorocebus sabaeus; in short: as §1
[8] = tested on: Punta Toro virus; experiment: Antiviral activity against Punta Toro virus in african green monkey Vero cells assessed as reduction of virus-induced cytopathogenicity; type: functional; in short: as §2
[9] = tested on: Coxsackievirus B4; experiment: Antiviral activity against Coxsackie virus B4 in african green monkey Vero cells assessed as reduction of virus-induced cytopathogenicity; type: functional; conditions: Enterovirus B; in short: as §2
[10] = tested on: Human alphaherpesvirus 1; experiment: Antiviral activity against HSV1 KOS in human HEL cells assessed as reduction of virus-induced cytopathogenicity; type: functional; conditions: Human alphaherpesvirus 1, KOS; in short: as §2
[11] = tested on: Human alphaherpesvirus 1; experiment: Antiviral activity against thymidine kinase deficient and acyclovir resistant HSV1 KOS in human HEL cells assessed as reduction of virus-induced cytopathogenicity; type: functional; conditions: Human alphaherpesvirus 1, KOS; in short: as §2
[12] = tested on: Human respirovirus 3; experiment: Antiviral activity against Parainfluenza 3 virus in african green monkey Vero cells assessed as reduction of virus-induced cytopathogenicity; type: functional; in short: as §2
[13] = tested on: Vesicular stomatitis virus; experiment: Antiviral activity against vesicular stomatitis virus in human HeLa cells assessed as inhibition of virus-induced cytopathogenicity; type: functional; in short: as §2
[14] = tested on: Vesicular stomatitis virus; experiment: Antiviral activity against in Vesicular stomatitis virus in human HEL cells assessed as reduction of virus-induced cytopathogenicity; type: functional; in short: as §2
[15] = tested on: Coxsackievirus B4; experiment: Antiviral activity against Coxsackie virus B4 in human HeLa cells assessed as inhibition of virus-induced cytopathogenicity; type: functional; conditions: Enterovirus B; in short: as §2
[16] = Cytotoxicity against human E6SM cells; type: cell-based; conditions: E6SM cells; in short: as §1
[17] = Cytotoxicity against human MT4 cells by MTT assay; type: cell-based
In short: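 Mock-infected MT-4 cells (6 × 10⁵ cells/ml) with serial five-fold compound dilutions in triplicate; MTT reduction read at 540 and 690 nm after 5 days, median OD of three wells; CC50 = concentration reducing OD540 of mock-infected control by 50%.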

[18] = tested on: Human alphaherpesvirus 1; experiment: Antiviral activity against HSV1 KOS in human E6SM cells assessed as reduction of virus-induced cytopathogenicity; type: functional; conditions: Human alphaherpesvirus 1, KOS; in short: as §2
[19] = tested on: Human alphaherpesvirus 2; experiment: Antiviral activity against HSV2 G in human HEL cells assessed as reduction of virus-induced cytopathogenicity; type: functional; conditions: Human alphaherpesvirus 2, G; in short: as §2
[20] = tested on: Sindbis virus; experiment: Antiviral activity against Sindbis virus in african green monkey Vero cells assessed as reduction of virus-induced cytopathogenicity; type: functional; in short: as §2
[21] = tested on: Human immunodeficiency virus 2; experiment: Antiviral activity against HIV2 ROD in human MT4 cells assessed as protection against virus-induced cytopathogenicity by MTT assay; type: functional, organism-based; parameters: Activity: concentration or dose not given beside the values; conditions: for IC50: Human immunodeficiency virus 2, ROD, MT4; in short: as §3
[22] = tested on: Mammalian orthoreovirus 1; experiment: Antiviral activity against Reo virus 1 in african green monkey Vero cells assessed as reduction of virus-induced cytopathogenicity; type: functional; in short: as §2
[23] = tested on: Respiratory syncytial virus; experiment: Antiviral activity against respiratory syncytial virus in human HeLa cells assessed as inhibition of virus-induced cytopathogenicity; type: functional; in short: as §2

| SMILES | MCC [1] [µg/mL] | MCC [2] [µg/mL] | MIC [3] [µg/mL] | MIC [4] [µg/mL] | MIC [5] [µg/mL] | Activity [7] | MIC [8] [µg/mL] | MIC [9] [µg/mL] | MIC [10] [µg/mL] | MIC [11] [µg/mL] | MIC [12] [µg/mL] | MIC [13] [µg/mL] | MIC [14] [µg/mL] | MIC [15] [µg/mL] | MCC [16] [µg/mL] | MIC [18] [µg/mL] | MIC [19] [µg/mL] | MIC [20] [µg/mL] | MIC [22] [µg/mL] | MIC [23] [µg/mL] | other results |
| --- | --- | --- | --- | --- | --- | --- | --- | --- | --- | --- | --- | --- | --- | --- | --- | --- | --- | --- | --- | --- | --- |
| CNC(=S)Nc1ccc(-c2nnc(SCc3ccccc3)n2C)cc1 | ≥ 16 | 80 | > 16 | > 16 | > 16 | 80 µg/mL | > 16 | > 16 | > 16 | > 16 | > 16 | > 16 | > 16 | > 16 | ≥ 16 | > 16 | > 16 | > 16 | > 16 | > 16 | Activity [6]: 2.5%; IC50 [6]: > 75.4 µg/mL; CC50 [17]: 75.4 µg/mL (≈ 204 µM); Activity [21]: 6%; IC50 [21]: > 75.4 µg/mL |
| NC(=O)c1ncn([C@@H]2O[C@H](CO)[C@@H](O)[C@H]2O)n1 [RIBAVIRIN] | > 400 | > 400 | 48 (≈ 197 µM) | 240 (≈ 983 µM) | 48 (≈ 197 µM) | > 400 µg/mL | 48 (≈ 197 µM) | > 400 | 9.6 (≈ 39.3 µM) | 48 (≈ 197 µM) | 48 (≈ 197 µM) | 48 (≈ 197 µM) | 240 (≈ 983 µM) | 240 (≈ 983 µM) | > 400 | 9.6 (≈ 39.3 µM) | 48 (≈ 197 µM) | 240 (≈ 983 µM) | 48 (≈ 197 µM) | 9.6 (≈ 39.3 µM) |  |
| S=C(Nc1ccccc1)Nc1ccc(-c2n[nH]c(=S)n2-c2ccccc2)cc1 | ≥ 80 | 80 | > 80 | > 80 | > 80 | 80 µg/mL | > 16 | > 16 | > 80 | > 80 | > 16 | > 80 | > 80 | > 80 | ≥ 80 | > 80 | > 80 | > 16 | > 16 | > 80 | Activity [6]: 25%; IC50 [6]: > 28.6 µg/mL; CC50 [17]: 28.6 µg/mL (≈ 70.8 µM); Activity [21]: 0%; IC50 [21]: > 28.6 µg/mL |
| C=CCNC(=S)Nc1ccc(-c2n[nH]c(=S)n2C)cc1 | 400 | 400 | 240 (≈ 786 µM) | > 80 | 240 (≈ 786 µM) | 400 µg/mL | > 80 | > 80 | 240 (≈ 786 µM) | 240 (≈ 786 µM) | > 80 | > 80 | > 80 | > 80 | 400 | 240 (≈ 786 µM) | 240 (≈ 786 µM) | > 80 | > 80 | > 80 | Activity [6]: 9.5%; IC50 [6]: > 78.2 µg/mL; CC50 [17]: 78.2 µg/mL (≈ 256 µM); Activity [21]: 1%; IC50 [21]: > 78.2 µg/mL |
| C=CCn1c(-c2ccc(NC(=S)Nc3ccccc3)cc2)n[nH]c1=S | 80 | 400 | > 16 | > 16 | > 16 | 80 µg/mL | > 16 | > 16 | > 16 | > 16 | > 16 | > 80 | > 16 | > 80 | 80 | > 16 | > 16 | > 16 | > 16 | > 80 | Activity [6]: 30.5%; IC50 [6]: > 19.4 µg/mL; CC50 [17]: 19.4 µg/mL (≈ 52.8 µM); Activity [21]: 0%; IC50 [21]: > 19.4 µg/mL |
| C=CCNC(=S)Nc1ccc(-c2n[nH]c(=S)n2CCc2ccccc2)cc1 | 400 | 400 | > 80 | > 80 | > 80 | >= 80 ug ml-1 | > 80 | > 80 | > 80 | > 80 | > 80 | > 80 | > 80 | > 80 | 400 | > 80 | > 80 | > 80 | > 80 | > 80 | Activity [6]: 9%; IC50 [6]: > 13 µg/mL; CC50 [17]: 13 µg/mL (≈ 32.9 µM); Activity [21]: 0%; IC50 [21]: > 13 µg/mL |
| C=CCn1c(-c2ccc(NC(=S)NC)cc2)n[nH]c1=S | 400 | 400 | 240 (≈ 786 µM) | > 80 | 240 (≈ 786 µM) | >= 80 ug ml-1 | > 80 | > 80 | 240 (≈ 786 µM) | 240 (≈ 786 µM) | > 80 | > 80 | > 80 | > 80 | 400 | 240 (≈ 786 µM) | 240 (≈ 786 µM) | > 80 | > 80 | > 80 | Activity [6]: 9%; IC50 [6]: > 80.9 µg/mL; CC50 [17]: 80.9 µg/mL (≈ 265 µM); Activity [21]: 0%; IC50 [21]: > 80.9 µg/mL |
| CCCCCCNC(=S)Nc1ccc(-c2n[nH]c(=S)n2CC)cc1 | 400 | ≥ 400 | > 80 | > 80 | > 80 | 400 µg/mL | > 80 | > 80 | > 80 | > 80 | > 80 | > 400 | > 80 | > 400 | 400 | > 80 | > 80 | > 80 | > 80 | > 400 | Activity [6]: 21%; IC50 [6]: > 2.58 µg/mL; CC50 [17]: 2.58 µg/mL (≈ 7.1 µM); Activity [21]: 3%; IC50 [21]: > 2.58 µg/mL |
| CCCCCCNC(=S)Nc1ccc(-c2n[nH]c(=S)n2C)cc1 | 400 | 80 | 48 (≈ 137 µM) | > 80 | 48 (≈ 137 µM) | 80 µg/mL | > 16 | > 16 | 48 (≈ 137 µM) | 48 (≈ 137 µM) | > 16 | > 16 | > 80 | > 16 | 400 | 48 (≈ 137 µM) | 48 (≈ 137 µM) | > 16 | > 16 | > 16 | Activity [6]: 8%; IC50 [6]: > 8.82 µg/mL; CC50 [17]: 8.82 µg/mL (≈ 25.2 µM); Activity [21]: 0%; IC50 [21]: > 8.82 µg/mL |
| Nc1ncnc2c1ncn2C[C@H](O)CO [(S)-DHPA] |  | > 400 |  |  |  | > 400 µg/mL | > 400 | > 400 |  |  | > 400 | > 400 |  | > 400 |  |  |  | > 400 | > 400 | > 400 |  |
| C=CCNC(=S)Nc1ccc(-c2nnc(SCc3ccc(Cl)cc3Cl)n2-c2ccccc2)cc1 | ≥ 16 | 80 | > 16 | > 16 | > 16 | >= 16 ug ml-1 | > 16 | > 16 | > 16 | > 16 | > 16 | > 16 | > 16 | > 16 | ≥ 16 | > 16 | > 16 | > 16 | > 16 | > 16 | Activity [6]: 1.5%; IC50 [6]: > 65.3 µg/mL; CC50 [17]: 65.3 µg/mL (≈ 124 µM); Activity [21]: 0%; IC50 [21]: > 65.3 µg/mL |
